These results are taken from ChEMBL document CHEMBL1152368, “Synthesis, structure-activity relationships, and biological profiles of a dihydrobenzoxathiin class of histamine H(3) receptor inverse agonists” (Bioorg Med Chem Lett, 2009).

pIC50, pKi: −log10 of the molar value. Where only a bound is given, the exact number is not on record here.

Experiment [1] deals with Histamine H3 receptor (Rattus norvegicus, UniProt Q9QYN8). As to the kind of experiment: Displacement of [3H]R-alpha-methylhistamine from rat histamine H3 receptor by cell-based assay. Put shortly:
(§1)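 Radioligand binding with [³H]R-α-methylhistamine on membranes of CHO or HEK293 cells expressing human, rat or mouse H₃ receptor.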
Background: In a radioligand displacement assay an active substance lowers the binding of a labelled ligand.

Experiment [2] has as its target Histamine H3 receptor (Mus musculus, UniProt P58406). As to the kind of experiment: Displacement of [3H]R-alpha-methylhistamine from mouse histamine H3 receptor by cell-based assay. In a few lines:
as §1

For experiment [3], the target named is Histamine H1 receptor (Homo sapiens, UniProt P35367). As to the kind of experiment: Inhibition of human histamine H1 receptor.
For experiment [4], the target named is Histamine H2 receptor (Homo sapiens, UniProt P25021). As to the kind of experiment: Inhibition of human histamine H2 receptor.
The target of experiment [5] is Histamine H4 receptor (Homo sapiens, UniProt Q9H3N8). The experiment is described as follows: Inhibition of human histamine H4 receptor.
Chain of Histamine H4 receptor (Q9H3N8 whole entry): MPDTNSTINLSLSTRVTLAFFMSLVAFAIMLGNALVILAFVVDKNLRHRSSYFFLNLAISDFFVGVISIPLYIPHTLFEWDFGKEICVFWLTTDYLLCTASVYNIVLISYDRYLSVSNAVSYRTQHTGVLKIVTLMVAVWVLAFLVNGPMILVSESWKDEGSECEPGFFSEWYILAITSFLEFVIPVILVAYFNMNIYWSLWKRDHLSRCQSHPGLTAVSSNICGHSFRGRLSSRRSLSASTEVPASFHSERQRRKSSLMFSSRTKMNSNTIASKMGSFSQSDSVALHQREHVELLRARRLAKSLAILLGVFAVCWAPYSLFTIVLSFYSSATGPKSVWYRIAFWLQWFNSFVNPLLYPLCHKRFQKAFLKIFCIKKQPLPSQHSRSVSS

Chain of Histamine H3 receptor (Mus musculus, UniProt P58406) (P58406 whole entry): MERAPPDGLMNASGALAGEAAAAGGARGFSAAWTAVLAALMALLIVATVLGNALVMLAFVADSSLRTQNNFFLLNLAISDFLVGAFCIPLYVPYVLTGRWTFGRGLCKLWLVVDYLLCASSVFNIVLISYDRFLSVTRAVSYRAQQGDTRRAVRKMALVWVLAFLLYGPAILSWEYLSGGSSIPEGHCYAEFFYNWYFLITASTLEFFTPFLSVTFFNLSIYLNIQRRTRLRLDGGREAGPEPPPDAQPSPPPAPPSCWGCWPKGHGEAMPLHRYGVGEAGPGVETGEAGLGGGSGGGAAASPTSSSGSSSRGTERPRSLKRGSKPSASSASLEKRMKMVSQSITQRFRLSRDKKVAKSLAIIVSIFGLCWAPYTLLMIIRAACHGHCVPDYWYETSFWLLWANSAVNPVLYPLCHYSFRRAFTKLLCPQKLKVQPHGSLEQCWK
Chain of Histamine H2 receptor (P25021 whole entry): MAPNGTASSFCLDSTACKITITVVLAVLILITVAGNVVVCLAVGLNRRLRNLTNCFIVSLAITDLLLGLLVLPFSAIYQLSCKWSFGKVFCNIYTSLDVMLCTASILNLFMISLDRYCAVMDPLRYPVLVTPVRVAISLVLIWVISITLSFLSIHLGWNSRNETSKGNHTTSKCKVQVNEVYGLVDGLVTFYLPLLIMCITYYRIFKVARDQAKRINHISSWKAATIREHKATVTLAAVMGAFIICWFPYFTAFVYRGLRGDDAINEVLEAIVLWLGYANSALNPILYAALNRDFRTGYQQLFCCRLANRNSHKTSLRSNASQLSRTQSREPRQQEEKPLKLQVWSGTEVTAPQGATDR
Chain of Histamine H3 receptor (Rattus norvegicus, UniProt Q9QYN8) (Q9QYN8 whole entry): as the sequence (P58406 whole entry) above, with A15T, T286A, G290A, H387R, V389I counted along it
Chain of Histamine H1 receptor (P35367 whole entry): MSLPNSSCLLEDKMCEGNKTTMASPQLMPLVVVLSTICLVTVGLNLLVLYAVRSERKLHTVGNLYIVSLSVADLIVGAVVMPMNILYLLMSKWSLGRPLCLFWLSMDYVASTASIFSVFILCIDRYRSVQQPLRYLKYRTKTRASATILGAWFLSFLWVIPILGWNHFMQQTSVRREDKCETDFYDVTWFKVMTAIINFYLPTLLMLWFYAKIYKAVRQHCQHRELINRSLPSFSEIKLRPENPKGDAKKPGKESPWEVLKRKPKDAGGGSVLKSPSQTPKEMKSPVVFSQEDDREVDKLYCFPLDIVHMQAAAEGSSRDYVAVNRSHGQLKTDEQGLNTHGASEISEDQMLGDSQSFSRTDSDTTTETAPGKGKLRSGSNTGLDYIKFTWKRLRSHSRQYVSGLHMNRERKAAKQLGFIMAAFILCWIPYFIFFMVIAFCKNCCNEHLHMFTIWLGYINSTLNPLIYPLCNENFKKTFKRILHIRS

Regarding `COc1cccc2c1O[C@@H](c1ccc(OCCCN3CCCC3)cc1)[C@H](C)S2(=O)=O`, the negative-log Ki (pKi) (in general, the negative decadic logarithm of the Ki, by convention in mol/L) in experiment [1] was 8.55; in experiment [2] it was 8.23. Further, the pIC50 in experiment [3], in experiment [4] and in experiment [5] was under 5.00 each time.
